Reference: ChEMBL document CHEMBL4725393, “Prodrug Strategies to Improve the Solubility of the HCV NS5A Inhibitor Pibrentasvir (ABT-530)” (J Med Chem, 2020)
Values after ≈ are worked out from the molar mass of the structure shown.

How the values were obtained:
[1] = Cmax in CD1 mouse assessed as pibrentasvir1 level at 6 mg/kg, po measured up to 24 hrs; type: ADME, organism-based; design: route oral, dose 6 mg/kg, time <=24; conditions: in vivo
Summary of the method: (§1)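 CD-1 mice with free access to food and water received an oral gavage of prodrug or PIB at 10 mL/kg in 0.2% HPMC. The dose was adjusted for prodrug MW to equal 6 mg/kg PIB. K2EDTA blood was drawn at 0.25, 0.5, 1, 3, 6, 9, 12 and 24 h. Plasma was spun at 3200 x g for 5 min at ~4°C and stored below -15°C. PIB and prodrug were measured; AUC in ng·h/mL, Cmax in ng/mL.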

[2] = AUC in CD1 mouse assessed as pibrentasvir1 level at 6 mg/kg, po measured up to 24 hrs; type: ADME, organism-based; design: route oral, dose 6 mg/kg, time <=24; conditions: in vivo; summary of the method: as §1
[3] = AUC in beagle dog assessed as pibrentasvir1 level at 40 mg, po measured up to 24 hrs; type: ADME, organism-based, Canis lupus familiaris; design: route oral, dose 40 mg, time <=24; conditions: in vivo
Summary of the method: (§2)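 The dose equalled 40 mg PIB after adjustment for prodrug MW. Food was returned at 12 h. K2EDTA plasma was sampled at 0.25–24 h. Cmax is in ng/mL and AUC in ng·h/mL.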

[4] = Stability of compound at pH 1 assessed as prodrug remaining level at 125 ug/ml incubated for 24 hrs by HPLC analysis; type: physicochemical; conditions: buffer, pH 1, 24 h, at 125 µg/mL
Summary of the method: (§3)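 A DMSO stock of about 1.25 mg/mL was diluted into 0.1 N HCl (pH 1) or 50 mM phosphate buffer (pH 7.4), giving final concentrations of ~125 µg/mL prodrug and 10% DMSO. The solution was filtered and held at 37 °C in the HPLC autosampler, with injections at several times over 24 h. Percent remaining was calculated from prodrug peak area relative to t0.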

[5] = Solubility in FeSSIF at pH 5; type: physicochemical
Summary of the method: (§4)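 For equilibrium solubility, excess solid was added to 3–4 mL of medium, in triplicate. Suspension pH was read after equilibration. Solids were removed by centrifugation at 4000 rpm at 25 °C, and the supernatant was passed through a 0.45 µm filter, discarding the first 2 mL. The filtrate was quantified by HPLC against standard curves.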

[6] = Stability of compound at pH 7.4 assessed as prodrug remaining level at 125 ug/ml incubated for 24 hrs by HPLC analysis; type: physicochemical; conditions: buffer, pH 7.4, 24 h, at 125 µg/mL; summary of the method: as §3
[7] = Cmax in beagle dog assessed as pibrentasvir1 level at 40 mg, po measured up to 24 hrs; type: ADME, organism-based, Canis lupus familiaris; design: route oral, dose 40 mg, time <=24; conditions: in vivo; summary of the method: as §2
[8] = AUC in cynomolgus monkey at 2 mg/kg, po measured up to 12 hrs; type: ADME, organism-based, Macaca fascicularis; design: route oral, dose 2 mg/kg, time <=12; conditions: in vivo
Summary of the method: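 Female cynomolgus monkeys were fasted overnight and dosed by gastric intubation with a suspension in 0.5% HPMC at 0.5 mL/kg. The dose was MW-adjusted to 2 mg/kg PIB equivalent, and food was returned at 4 h. Plasma was collected at intervals up to 12 h and assayed for PIB and prodrug to give AUC in ng·h/mL.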

[9] = Equilibrium solubility of compound at pH 1 incubated for 24 to 48 hrs by HPLC analysis; type: physicochemical; conditions: buffer, time 24-48 hrs; summary of the method: as §4
[10] = Half life of compound at pH 7.4 at 125 ug/ml at 37 degC by HPLC analysis; type: physicochemical; conditions: dose 125 µg/ml
[11] = Equilibrium solubility of compound at pH 7.4 incubated for 24 to 48 hrs by HPLC analysis; type: physicochemical; conditions: buffer, time 24-48 hrs; summary of the method: as §4
[12] = AUC in beagle dog at 40 mg, po measured up to 24 hrs; type: ADME, organism-based, Canis lupus familiaris; design: route oral, dose 40 mg, time <=24; conditions: in vivo; summary of the method: as §2
[13] = Cmax in CD1 mouse assessed as pibrentasvir1 level at 3 mg/kg, po measured up to 24 hrs; type: ADME, organism-based; design: route oral, dose 3 mg/kg, time <=24; conditions: in vivo
Summary of the method: (§5)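 CD-1 mice, fed ad libitum, were dosed orally at a prodrug-MW-adjusted dose equal to 3 mg/kg PIB, as a solution or suspension. Serial K2EDTA blood samples were taken from 0.25 to 24 h. Plasma was separated by centrifugation and kept frozen. PIB and prodrug levels were reported as Cmax (ng/mL) and AUC (ng·h/mL).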

[14] = AUC in CD1 mouse assessed as pibrentasvir1 level at 3 mg/kg, po measured up to 24 hrs; type: ADME, organism-based; design: route oral, dose 3 mg/kg, time <=24; conditions: in vivo; summary of the method: as §5
[15] = Cmax in CD1 mouse at 3 mg/kg, po measured up to 24 hrs; type: ADME, organism-based; design: route oral, dose 3 mg/kg, time <=24; conditions: in vivo; summary of the method: as §5
[16] = AUC in CD1 mouse at 3 mg/kg, po measured up to 24 hrs; type: ADME, organism-based; design: route oral, dose 3 mg/kg, time <=24; conditions: in vivo; summary of the method: as §5
[17] = Cmax in beagle dog at 40 mg, po measured up to 24 hrs; type: ADME, organism-based, Canis lupus familiaris; design: route oral, dose 40 mg, time <=24; conditions: in vivo; summary of the method: as §2

| Cmax [1] | AUC [2] | AUC [3] | Stabilty [4] | solubility [5] | Stabilty [6] | Cmax [7] | AUC at 12 h [8] | solubility thermodynamic [9] | half-life at 125 ug/ml [10] | solubility thermodynamic [11] | AUC at 24 h [12] | Cmax [13] | AUC [14] | Cmax [15] | AUC at 24 h [16] | Cmax [17] | Compound |
| --- | --- | --- | --- | --- | --- | --- | --- | --- | --- | --- | --- | --- | --- | --- | --- | --- | --- |
| 1210 ng/mL | 20600 ng·h/mL | 3210 ng·h/mL | 87% | 794 µg/mL (≈ 556 µM) | 100% | 249 ng/mL | 240 ng·h/mL | 572 µg/mL (≈ 401 µM) | > 72 h | 0.5 µg/mL (≈ 0.35 µM) | – | – | – | – | – | – | COC(=O)N[C@H](C(=O)N1CCC[C@H]1c1nc2cc(F)c([C@H]3CC[C@H](c4cc5nc([C@@H]6CCCN6C(=O)[C@@H](NC(=O)OC)[C@@H](C)OC)n(COC(=O)CC(C)(C)c6c(C)cc(C)cc6OP(=O)(O)O)c5cc4F)N3c3cc(F)c(N4CCC(c5ccc(F)cc5)CC4)c(F)c3)cc2[nH]1)[C@@H](C)OC |
| – | – | 3940 ng·h/mL | 78% | > 1000 µg/mL | 5% | 379 ng/mL | – | > 1000 µg/mL | – | < 0.1 µg/mL | 568 ng·h/mL | 129 ng/mL | 2340 ng·h/mL | – | – | – | COC(=O)N[C@H](C(=O)N1CCC[C@H]1c1nc2cc(F)c([C@H]3CC[C@H](c4cc5nc([C@@H]6CCCN6C(=O)[C@@H](NC(=O)OC)[C@@H](C)OC)n(COC(=O)[C@@H](N)C(C)C)c5cc4F)N3c3cc(F)c(N4CCC(c5ccc(F)cc5)CC4)c(F)c3)cc2[nH]1)[C@@H](C)OC |
| – | – | 1470 ng·h/mL | 100% | – | 100% | 152 ng/mL | – | > 4000 µg/mL | – | > 4000 µg/mL | 93 ng·h/mL | 17 ng/mL | 278 ng·h/mL | 2.2 ng/mL | 12.6 ng·h/mL | 20 ng/mL | COC(=O)N[C@H](C(=O)N1CCC[C@H]1c1nc2cc(F)c([C@H]3CC[C@H](c4cc5c(cc4F)nc([C@@H]4CCCN4C(=O)[C@@H](NC(=O)OC)[C@@H](C)OC)n5COP(=O)(O)O)N3c3cc(F)c(N4CCC(c5ccc(F)cc5)CC4)c(F)c3)cc2[nH]1)[C@@H](C)OC |
| – | – | 2580 ng·h/mL | – | – | – | 275 ng/mL | – | > 1000 µg/mL | – | > 1000 µg/mL | – | 28 ng/mL | 477 ng·h/mL | – | – | – | COC(=O)N[C@H](C(=O)N1CCC[C@H]1c1nc2cc([C@H]3CC[C@H](c4cc5c(cc4F)nc([C@@H]4CCCN4C(=O)[C@@H](NC(=O)OC)[C@@H](C)OC)n5COP(=O)(O)O)N3c3cc(F)c(N4CCC(c5ccc(F)cc5)CC4)c(F)c3)c(F)cc2n1COP(=O)(O)O)[C@@H](C)OC |
| – | – | 611 ng·h/mL | – | – | – | 66 ng/mL | – | 567 µg/mL (≈ 425 µM) | – | > 1000 µg/mL | – | 20 ng/mL | 353 ng·h/mL | – | – | – | COC(=O)N[C@H](C(=O)N1CCC[C@H]1c1nc2cc(F)c([C@H]3CC[C@H](c4cc5c(cc4F)nc([C@@H]4CCCN4C(=O)[C@@H](NC(=O)OC)[C@@H](C)OC)n5COP(=O)(O)O)N3c3cc(F)c(N4CCC(c5ccc(F)cc5)CC4)c(F)c3)cc2n1COP(=O)(O)O)[C@@H](C)OC |
| – | – | 429 ng·h/mL | 100% | – | 100% | 55 ng/mL | 160 ng·h/mL | 37.3 µg/mL (≈ 30.5 µM) | > 72 h | 6.4 µg/mL (≈ 5.23 µM) | – | 141 ng/mL | 2660 ng·h/mL | – | – | – | COC(=O)N[C@H](C(=O)N1CCC[C@H]1c1nc2cc(F)c([C@H]3CC[C@H](c4cc5nc([C@@H]6CCCN6C(=O)[C@@H](NC(=O)OC)[C@@H](C)OC)n(COP(=O)(O)O)c5cc4F)N3c3cc(F)c(N4CCC(c5ccc(F)cc5)CC4)c(F)c3)cc2[nH]1)[C@@H](C)OC |
| – | – | 1210 ng·h/mL | 97% | – | 31% | 112 ng/mL | – | 186 µg/mL (≈ 135 µM) | < 24 h | 0.7 µg/mL (≈ 0.507 µM) | – | 216 ng/mL | 3710 ng·h/mL | – | – | – | COC(=O)N[C@H](C(=O)N1CCC[C@H]1c1nc2cc(F)c([C@H]3CC[C@H](c4cc5nc([C@@H]6CCCN6C(=O)[C@@H](NC(=O)OC)[C@@H](C)OC)n(COC(=O)[C@@H](NC(=O)COP(=O)(O)O)C(C)C)c5cc4F)N3c3cc(F)c(N4CCC(c5ccc(F)cc5)CC4)c(F)c3)cc2[nH]1)[C@@H](C)OC |
| 513 ng/mL | 8930 ng·h/mL | – | 95% | > 1000 µg/mL | 28% | – | – | 271 µg/mL (≈ 194 µM) | < 24 h | > 1000 µg/mL | – | – | – | – | – | – | COC(=O)N[C@H](C(=O)N1CCC[C@H]1c1nc2cc(F)c([C@H]3CC[C@H](c4cc5c(cc4F)nc([C@@H]4CCCN4C(=O)[C@@H](NC(=O)OC)[C@@H](C)OC)n5COC(=O)[C@@H](NC(=O)OCOP(=O)(O)O)C(C)C)N3c3cc(F)c(N4CCC(c5ccc(F)cc5)CC4)c(F)c3)cc2[nH]1)[C@@H](C)OC |
| 905 ng/mL | 16100 ng·h/mL | 1920 ng·h/mL | 74% | > 1000 µg/mL | 71% | 155 ng/mL | 197 ng·h/mL | 45 µg/mL (≈ 33.2 µM) | > 24 h | 135 µg/mL (≈ 99.5 µM) | – | – | – | – | – | – | COC(=O)N[C@H](C(=O)N1CCC[C@H]1c1nc2cc(F)c([C@H]3CC[C@H](c4cc5nc([C@@H]6CCCN6C(=O)[C@@H](NC(=O)OC)[C@@H](C)OC)n(COC(=O)Cc6ccc(OP(=O)(O)O)cc6)c5cc4F)N3c3cc(F)c(N4CCC(c5ccc(F)cc5)CC4)c(F)c3)cc2[nH]1)[C@@H](C)OC |
| – | – | 355 ng·h/mL | 100% | – | – | 40 ng/mL | – | 135 µg/mL (≈ 101 µM) | – | 123 µg/mL (≈ 92.1 µM) | – | 396 ng/mL | 6070 ng·h/mL | – | – | – | COC(=O)N[C@H](C(=O)N1CCC[C@H]1c1nc2cc([C@H]3CC[C@H](c4cc5nc([C@@H]6CCCN6C(=O)[C@@H](NC(=O)OC)[C@@H](C)OC)n(COP(=O)(O)O)c5cc4F)N3c3cc(F)c(N4CCC(c5ccc(F)cc5)CC4)c(F)c3)c(F)cc2n1COP(=O)(O)O)[C@@H](C)OC |
